In the library only some 1.7% were active in any assay of this set; here they are far more common.
EBNA-1 inh – EBNA-1 DNA-binding inhibitors, primary screen, biochemical, fluorescence polarization; inhibition, % at 14.8 µM; 300,000 tested, 0.34% active; AID 1950, 2009; in the data active means inhibition above about 28%
ZTA counter – ZTA (EBV) inhibition in EBNA-1 counter-screen. P03206. ZTA-DNA binding, fluorescence polarization. inhibition, % at 11 µM. 320,000 tested, 0.15% active; in the data active means inhibition above about 33%
Target sequence (P03206 whole entry, looked up): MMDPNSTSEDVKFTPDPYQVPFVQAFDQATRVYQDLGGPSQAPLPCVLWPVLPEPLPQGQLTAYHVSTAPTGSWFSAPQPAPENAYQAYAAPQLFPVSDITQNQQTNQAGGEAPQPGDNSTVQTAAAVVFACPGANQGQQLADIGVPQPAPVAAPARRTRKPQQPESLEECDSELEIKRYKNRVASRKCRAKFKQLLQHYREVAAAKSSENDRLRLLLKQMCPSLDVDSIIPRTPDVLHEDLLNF
UBC13 polyUb – UBC13 polyubiquitin chain formation inhibitors, primary screen, biochemical, TR-FRET, uHTS. Ubiquitin-conjugating enzyme E2 N (Homo sapiens), P61088. inhibition, % at 20 µM. 330,000 tested, 0.47% active. AID 485273, 2010; in the data active means inhibition above about 45%, passing the limit was not always enough
Target sequence (P61088 whole entry, looked up): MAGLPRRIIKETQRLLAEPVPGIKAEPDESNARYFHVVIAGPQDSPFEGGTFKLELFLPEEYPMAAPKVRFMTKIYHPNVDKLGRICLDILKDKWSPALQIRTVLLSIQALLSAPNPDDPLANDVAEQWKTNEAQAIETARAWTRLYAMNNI
PREPL inhibitor – PREPL enzyme inhibitors, primary screen, biochemical, fluorescence polarization; Prolyl endopeptidase-like (Homo sapiens), Q4J6C6; recombinant PREPL, fluorescence polarization activity-based probe; inhibition, % at 5.96 µM; 320,000 tested, 0.68% active; AID 2751, 2010;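 further: 0% = enzyme with DMSO and 100% = wells lacking enzyme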
Apaf1 inhib – inhibitors of human Apaf-1 apoptosome, primary screen, biochemical, DEVD-Rh110 fluorescence, uHTS; Apoptotic protease-activating factor 1 (Homo sapiens), O14727; reconstituted apoptosome caspase-3 activity; inhibition, % at 20 µM; 330,000 tested, 0.71% active; AID 489030, 2010; active means inhibition of at least 40% at 20 µM;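 further: plate controls were DMSO wells for no effect and DEVD-CHO caspase inhibitor wells for full effect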
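Material: reconstituted apoptosome with Apaf-1, cytochrome c, caspase-9, procaspase-3, dATP; medium: pH 7.5 Hepes buffer with CHAPS, BSA, DTT; also added: cytochrome c and DEVD-Rh110 substrate; timing: 30 min plus 50 min, RT; signal: Rh110 fluorescence intensity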
PREPL inh cf – human PREPL enzyme inhibitors, confirmation, biochemical, fluorescence polarization. shares compounds with PREPL inhibitor. recombinant PREPL, fluorescence polarization activity probe. inhibition, % at 5.96 µM. 2,000 tested, 67% active;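 further: 0% = protein with DMSO and 100% = wells lacking protein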
The depositor's hits bear a star; nt = not tested or not shown. Unless noted, no stated cut-off is given here; in the data, active means inhibition above about 43%; inactive means the rest.

SMILES	EBNA-1 inh	ZTA counter	UBC13 polyUb	PREPL inhibitor	Apaf1 inhib	PREPL inh cf
C/C(=N\N=C1\NC(=O)C(CC(=O)Nc2ccc(Cl)cc2)S1)c1ccco1 (stereo not given)	3.5	-8.2	-12.5	-5.9	3.5	nt
Cc1ccc(C)c(-n2c(SCC(=O)Nc3nnc(C)s3)nnc2-c2ccoc2C)c1	14.6	3.6	-1.5	-1.6	12.4	nt
COC(=O)C1CCN(C(=O)COC(=O)/C=C/c2ccc(O)c(OC)c2)CC1	nt	nt	7.6	2.8	-8.0	nt
C/C=C(/C)C(=O)O[C@@H]1c2cc3c(c(OC)c2-c2c(cc(OC)c(OC)c2OC)[C@@H](OC(C)=O)[C@@H](C)[C@H]1C)OCO3	6.8	-0.5	-2.7	8.2	12.9	nt
COc1cc(/C=C(\C#N)c2ccccn2)ccc1OCc1ccccc1Cl	-4.4	4.6	nt	47.1*	nt	39.6
Cc1c(C(=O)N2CCc3ccccc3C2)sc2nc(-c3ccccc3)cn12	-0.7	-12.1	8.4	-23.9	8.4	nt
Cc1ccc(NS(=O)(=O)c2ccc(C(=O)Nc3nncs3)cc2)cc1	nt	nt	-4.3	45.2*	0.8	8.2
Fc1cccc(CCN2CCNC[C@@H]2CC2CCCCC2)c1	nt	-0.3	24.0	43.8*	29.0	41.9
Cc1ccc(N2CCN(S(=O)(=O)c3ccc4c(c3)n(C)c(=O)c(=O)n4C)CC2C)cc1 (stereo not given)	-2.7	2.1	-16.6	-2.8	2.0	nt
COc1cccc(/C=N/Nc2ccnc(=O)[nH]2)c1O	6.8	3.5	-17.6	3.3	-2.2	nt
N#Cc1ncc(Cc2ccccc2)nc1C#N	-2.4	3.9	-2.9	52.1*	4.2	37.7
O=c1cc(CN2CCCc3ccccc32)nc2sccn12	12.4	9.9	2.4	50.9*	14.2	18.8
C=CCn1c(N)c(-c2nc3ccccc3n2C)sc1=S	2.5	11.6	19.4	43.6*	-6.5	36.5
Cc1ccc2c(CC(=O)Nc3ccc(N4CCN(C)CC4)cc3C)coc2c1	5.0	-1.7	9.0	60.8*	-8.0	59.8*
Cc1ccc(OCC(=O)Nc2ccc(N3CCOCC3)cc2)cc1	3.0	-6.0	2.9	44.9*	-17.8	31.2
COc1cc(NC(=O)C[n+]2ccc(C(=O)c3ccccc3)cc2)cc(OC)c1	nt	nt	-1.7	49.2*	5.2	34.2
O=C(NN=C1CCCC1)c1[nH]c2ccc(Cl)cc2c1-c1ccccc1	-0.2	1.6	4.3	0.2	30.0	nt
Nc1ccc2nc(-c3ccc(-c4nc5ccc(N)cc5[nH]4)cc3)[nH]c2c1	-16.9	-24.5	22.6	20.0	-10.9	nt
COc1ccc(OCC(=O)Nc2ccc(N3CCOCC3)cc2)cc1	10.7	-2.2	8.1	23.9	-19.8	nt
O=P(c1ccccc1)(c1ccccc1)C(O)c1ccncc1 (stereo not given)	-1.4	-3.2	1.0	2.5	-7.2	nt
COc1cc(OC)c2c(-c3ccccc3)cc(=O)oc2c1C(CCN1CCCC(C)C1)c1ccc(N(C)C)cc1 (stereo not given)	-8.0	-0.9	19.3	21.3	23.3	nt
COc1ccc(CN2CCNC(=O)C2CC(=O)NCc2cc(C)n(C)n2)c(F)c1 (stereo not given)	5.8	-16.9	-6.4	0.6	8.4	nt
CCC(=O)N1CCN(c2ccc(NC(=O)COc3ccc(CC)cc3)cc2)CC1	-3.1	-3.7	-3.0	44.7*	12.8	47.6*
O=C(O)CCC(=O)N1CCN(c2ccccn2)CC1	-12.9	-2.8	2.5	44.5*	2.8	2.9
O=C(N/N=C1\CCCc2c1[nH]c1ccc(Cl)cc21)c1ccncc1	-10.7	-9.4	-11.6	45.4*	25.3	55.1*
SMILES	EBNA-1 inh	ZTA counter	UBC13 polyUb	PREPL inhibitor	Apaf1 inhib	PREPL inh cf
Cc1ccc(NC(=S)Nc2ccc3nc(-c4ccccn4)c(-c4ccccn4)nc3c2)cc1C	-2.8	5.9	nt	43.6*	nt	37.3
CC(=O)N1CCN(C(=O)c2cc(=O)c3ccccc3o2)CC1	11.8	9.2	-2.0	0.0	-7.8	nt
C(=N\Nc1nc2ccccc2[nH]1)/c1c[nH]c2ccccc12	7.0	9.1	0.6	49.1*	-5.7	54.1*
CC(C)C1Cc2c(sc(NC(=S)NC(=O)c3ccccc3)c2C#N)CO1 (stereo not given)	-1.6	-3.7	-1.5	-4.0	-3.0	nt
O=C(N/N=C/c1ccc(OCc2ccccc2)cc1)c1cc[n+](Cc2ccccc2)cc1	-7.1	6.0	20.8	52.8*	-4.1	42.3
CCCn1cnc2cc(NCc3ccc(Br)cc3)ccc21	1.8	14.8	12.2	49.1*	15.5	46.0*
Cc1ccccc1C(=O)N1CCN(c2ccc(NC(=O)CSc3ccc(Cl)cc3)cc2)CC1	5.0	-4.8	-10.1	64.9*	24.4	50.5*
O=C(Nc1ccccc1)c1cccc(N2C(=O)C3C4C=CC(C5CC45)C3C2=O)c1 (stereo not given)	-5.5	2.1	1.0	-10.4	3.1	nt
CC(=O)N1CCC(=NNc2nc3ccccc3[nH]2)CC1	15.3	-13.9	-3.9	54.2*	15.1	6.2
O=C(O)c1ccccc1NS(=O)(=O)c1ccc(NN=Cc2ccc(F)cc2)c([N+](=O)[O-])c1	nt	nt	-47.3	43.6*	1.9	36.7
CCOc1cc(N2CCOCC2)c(OCC)cc1NC(=O)[C@H](C)NC(=O)c1ccco1	13.8	-8.8	-4.1	-7.7	-3.6	nt
Cc1c(C(=O)NCCC2=CCCCC2)sc2ncnc(N3CCCCC3C)c12 (stereo not given)	-20.9	-10.9	9.5	11.8	14.9	nt
Cc1cccc(CCN2C(Nc3ccccc3)=NC[C@@H]2CC(C)C)c1	-10.2	-18.4	25.0	-30.7	11.9	nt
Cc1ccc(Nc2nc(N3CCOCC3)c3ccccc3n2)cc1	10.3	2.8	21.7	34.0	4.2	nt
COc1ccc(Nc2nc(N3CCCCC3)c3ccccc3n2)cc1	2.4	-13.4	30.8	59.7*	38.7	43.0
CC(C)(C)c1ccc(OCCC(=O)Nc2ccc(N3CCOCC3)cc2N2CCOCC2)cc1	-6.0	-0.2	1.8	49.3*	37.2	41.9
Cc1ccc(OC(=O)CN2C(=O)c3ccccc3C2=O)cc1C	-0.2	-1.7	-3.2	-1.0	8.1	nt
COc1ccc(C2CC(c3cccc(Cl)c3)n3nc(N)nc3N2)cc1 (stereo not given)	4.7	25.2	7.9	54.6*	-2.0	57.0*
Cc1nn(-c2ccccc2)c(C)c1C(=O)OCC(=O)N1CCN(S(=O)(=O)c2ccccc2)CC1	-12.0	-6.7	-3.8	-7.7	7.2	nt
CCCOc1nc2c(c(=O)n(C)c(=O)n2C)n1Cc1cccc2ccccc12	2.5	-9.5	13.8	-1.5	12.9	nt
COc1ccc(C2CC(c3cccc(C)c3)n3nc(N)nc3N2)cc1 (stereo not given)	-3.0	-13.5	-2.1	54.8*	4.9	58.7*
CC(C)(CC(=O)O)CC(=O)O	0.4	0.7	0.0	2.9	-7.5	nt
O=C(COc1ccccc1C(=O)N/N=C\c1ccc(O)c(O)c1)N/N=C/c1ccc(O)c(O)c1	-3.9	-10.4	10.6	82.7*	7.0	32.0
